# Rows were chosen to be rich in hits. Some 1.3% of all compounds tested hit in one or more screens of this group.
# DDE Tn6 FP inh: inhibitors of Tn6 peptide binding to fibrin DD(E), primary screen, biochemical, fluorescence polarization, human fibrin, Tn6 probe | inhibition, % at 8.3 µM | actives 0.21% (n = 370,000) | Fibrin DD(E) TRITC-Tn6 fluorescence polarization displacement | Fibrinogen beta chain (Homo sapiens), P02675;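 active means inhibition above a per-campaign cutoff: mean of compounds within control limits plus 3 SD, cut at about 15% in these data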;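 further: 0% = median of all compound wells on the plate and 100% = blocking peptide control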
# Target sequence (P02675 whole entry, looked up): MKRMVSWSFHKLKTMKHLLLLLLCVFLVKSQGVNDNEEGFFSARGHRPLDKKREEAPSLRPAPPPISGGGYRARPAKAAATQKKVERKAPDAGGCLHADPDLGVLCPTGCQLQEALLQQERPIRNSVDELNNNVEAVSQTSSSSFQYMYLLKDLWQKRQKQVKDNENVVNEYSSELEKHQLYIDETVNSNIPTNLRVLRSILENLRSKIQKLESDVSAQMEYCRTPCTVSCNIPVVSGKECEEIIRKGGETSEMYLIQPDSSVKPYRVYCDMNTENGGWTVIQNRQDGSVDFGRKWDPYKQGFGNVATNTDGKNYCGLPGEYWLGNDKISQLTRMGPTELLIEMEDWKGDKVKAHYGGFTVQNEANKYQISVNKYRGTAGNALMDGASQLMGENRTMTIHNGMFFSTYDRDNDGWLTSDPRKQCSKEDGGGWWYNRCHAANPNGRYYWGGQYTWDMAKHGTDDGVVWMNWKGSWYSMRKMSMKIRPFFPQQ
# CRFR2-BP antag: antagonists of CRF-BP/CRF-R2 complex, primary screen, cell-based, HEK293, calcium dye fluorescence, uHTS; CRF-induced calcium fluorescence; inhibition, % at 11.8 µM; actives 0.59% (n = 350,000);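 active means inhibition of the ligand-induced calcium signal above about 50% at the single tested concentration, limit read from the data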
# CRFBP-R2 agonist: agonists of CRF-BP/CRF-R2 complex, primary screen, cell-based, HEK293, calcium dye fluorescence, uHTS | calcium dye fluorescence (FLIPR); percent of saturating CRF peptide response | CRF-binding protein / CRF receptor 2 complex (human) | activation, % at 13.2 µM | actives 0.46% (n = 350,000) | AID 588473, 2011;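 active means activation of at least 50%, plus an integration ratio under a set limit after plate pattern correction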;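 further: plate controls were neutral control wells without compound for no effect and CRF at EC100 for full effect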
# Tn7 DDE FP: inhibitors of Tn7 peptide binding to fibrin DD(E), primary screen, biochemical, fluorescence polarization, human fibrin, Tn7 probe. AID 720508, 2013. actives 0.13% (n = 370,000). FP displacement of FITC-Tn7 peptide from fibrin DD(E); 0% = median of compound wells per plate. Fibrinogen beta chain (Homo sapiens), P02675. inhibition, % at 8.3 µM;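 active means inhibition above the mean of compounds falling within the control limits plus 3 SD of them, cut at about 14% in these data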;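 further: 0% = plate median of compound wells and 100% = 10 µM Aha-Tn7 peptide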
#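 Test system – human fibrin DD(E) · Times – 10 min preincubation, 3 h with tracer, room temperature · Detection – fluorescence polarization of the labelled Tn7 tracer · Measure – percent inhibition normalized to high-control wells · Benchmarks – high control wells with 10 µM unlabelled Aha-Tn7 peptide (full inhibition) · Repeats – singlicate testing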
# The depositor's hits bear a star; . = no result given.
SMILES,DDE Tn6 FP inh,CRFR2-BP antag,CRFBP-R2 agonist,Tn7 DDE FP
CCCSc1nc2sc3c(c2c(=O)[nH]1)CCN(Cc1ccccc1)C3,.,-14,44,.
O=S1(=O)c2c(cccc2N2CCC[C@@H]2CO)O[C@H]2CCN1C2,-5,.,.,-2
Nc1nonc1-n1nnc(C(=O)N/N=C/c2ccccc2)c1CSc1ccc(Cl)cc1,1,-77,110*,6
COC(=O)c1sccc1S(=O)(=O)NC(C)c1cnn(-c2ccc(OC)cc2)c1C (stereo not given),-10,9,0,-3
OCCNc1c2ccccc2nc2c(F)c(F)c(F)c(F)c12,-9,-113,69*,7
COc1cc(C(=O)NCc2ccccc2Cl)ccc1OCC(=O)N1CCOCC1,5,62*,1,-3
Cc1cc2cc(CNC(=O)c3ccc(S(=O)(=O)N4CCCCC4)cc3)ccc2n1C,164*,1,14,2
COc1ccc(C(=O)c2sc(Nc3cccc(OC)c3)c(C(=O)Nc3cccc(C)c3C)c2N)cc1,-6,-77,121*,-4
CC(C)C[C@@H]1COc2cc(Br)ccc2S(=O)(=O)N1Cc1cn(Cc2ccc(C(F)(F)F)cc2)nn1,6,.,.,-9
CC[C@]12c3[nH]c4ccc(OC)cc4c3CCN1C(=O)C(CC(=O)NCCCOC)C[C@@H]2C(=O)N1CCN(C(=O)c2ccco2)CC1 (stereo not given in full),4,53*,0,0
CN(C)S(=O)(=O)c1ccc2c(c1)/C(=C/c1cc3c([nH]1)CCCC3)C(=O)N2,0,-139,122*,-6
Cc1nn(-c2ccccc2)c(C)c1/C=N/n1c(-c2ccccc2Br)n[nH]c1=S,-1,71*,-6,2
CCOC(=O)c1nnc(-c2ccccc2)nc1N1CC(C)OC(C)C1 (stereo not given),-4,56*,-1,-10
CCNC(=O)N(C)[C@H]1C[C@H]2c3[nH]c4c(-c5cccc(C)c5)cccc4c3CCN2C(=O)[C@H]1[C@H](C)O,-8,.,.,-8
CC(C)Cc1ccc(C(C)C(=O)Nc2ccc(O)cc2)cc1 (stereo not given),1,-16,78*,1
CN1C(=O)c2cc(NC(=O)Nc3ccccc3)ccc2OC[C@H]2O[C@@H](CC(=O)N[C@H]3CCN(Cc4ccccc4)C3)CC[C@@H]21,-4,.,.,2
Cn1c(=O)c2c(c3ccccc31)OC(C)(C)C=C2,-1,.,.,-3
O=C(NNC(=S)Nc1ccc(Cl)cc1)c1ccccc1OC(F)F,-7,-52,51*,-1
CCOC(=O)c1ccc(NC(=S)N2CCSC2c2ccc(Br)cc2)cc1 (stereo not given),-5,-100,101*,-3
CCc1sc(C(=O)NCCc2ccc(S(N)(=O)=O)cc2)cc1Br,1,61*,-9,1
CCN(CC)c1ccc(NC2=C(Cl)C(=O)c3ccccc3C2=O)cc1,.,59*,-1,.
COc1cccc(CN2CCN(Cc3cc4ccccc4[nH]3)CC2CCO)c1 (stereo not given),-5,-27,57*,-7
O=C(C(c1ccccc1)c1ccccc1)N1CCN(CCN2C(=O)c3cccc4cccc(c34)C2=O)CC1,-1,52*,-2,-5
Cn1c(N)c(C(=O)COC(=O)CNS(=O)(=O)c2ccc(Cl)c(Cl)c2)c(=O)n(C)c1=O,0,65*,-2,0
CCCCC(=O)NNC(=S)NC(=O)c1ccc(C)cc1,4,49,135*,1
SMILES,DDE Tn6 FP inh,CRFR2-BP antag,CRFBP-R2 agonist,Tn7 DDE FP
O=C1C=C(c2ccccc2)OC(c2ccccc2)O1 (stereo not given),-3,-6,-2,-4
CCNC1=C(Cl)C(=O)c2ccccc2C1=O,-7,9,-2,-2
CCCCNS(=O)(=O)CC1NCc2cc(F)ccc21 (stereo not given),9,.,.,-10
Oc1sc(C=Nc2ccc(F)cc2)c2ccccc12,4,-88,43,-1
COc1ccc(C(=O)/C(C#N)=N/Nc2ccc([N+](=O)[O-])cc2)cc1,0,71*,23,-6
CN(C)c1cccc(-c2cnc(N3CCC(C(N)=O)CC3)s2)c1,-6,.,.,1
O=C1NC(=O)C2(N1)C(=O)c1cccc3cccc2c13 (stereo not given),39*,-42,85*,4
Cc1ccc(S(=O)(=O)NCCc2nc3ccccc3[nH]2)cc1,3,-12,2,9
COCCn1cnc2c(c1=O)c1nc3ccccc3nc1n2/N=C/c1cccc(OC)c1,-2,57*,-1,5
Cc1ccc(C(=O)Oc2ccc(C(=O)COC(=O)C3CC(=O)N(Cc4ccco4)C3)cc2)cc1 (stereo not given),.,8,2,.
Cc1cc(C)cc(N(CC(=O)NC2CCC(C)CC2)S(=O)(=O)c2ccc(C)c(C)c2)c1 (stereo not given),3,.,.,6
CCOC(=O)c1sc(-c2ccc(C(F)(F)F)cc2)nc1O,-8,54*,58*,-1
Nc1nonc1-n1nnc(C(=O)N/N=C/c2cc(Br)ccc2O)c1CNc1ccccc1,3,-2,3,2
O=C1C=C(c2ccccc2)C(c2ccccc2)C1O (stereo not given),-2,-75,77*,-3
Nc1nc2c(ncn2[C@@H]2O[C@H](C(=O)N[C@H](Cc3ccccc3)C(=O)NC3CCCCC3)[C@@H](O)[C@H]2O)c(=O)[nH]1,6,.,.,-4
O[C@H](COc1ccccc1)CN1CCC(C(O)(c2ccccc2)c2ccccc2)CC1,-2,.,.,-2
Cc1ccc(C(=O)NC2CCCCN(C(C)C)C2=O)cc1 (stereo not given),-5,.,.,-9
COc1ccc(N2Cc3ccccc3C2=O)cc1,4,13,-1,-1
O=c1c2ccc(Cl)cc2nc(-c2cccc(C(F)(F)F)c2)n1O,0,28,69*,-2
CCOC(=O)c1cc(C#N)c(Oc2ccccc2OC)nc1-c1ccccc1,-6,57*,0,-4
CCCN1CCc2c(sc(NC(=O)c3ccc(S(=O)(=O)N4CCCC4)cc3)c2C(N)=O)C1,4,-54,62*,-4
CN(C)c1ccc(/C=C/c2ccc3ccccc3n2)cc1,.,-90,90*,.
Cc1ccc(/C=C2\Oc3c(ccc(O)c3CN3CCN(CCO)CC3)C2=O)cc1,1,-16,86*,-7
N#CCc1ccc(NS(=O)(=O)c2cccs2)cc1,1,112*,0,2
O=C(C1CCCN(S(=O)(=O)c2ccc(F)cc2)C1)N1CCN(Cc2ccccc2)CC1 (stereo not given),-1,.,.,-10
Cc1cc(NS(=O)(=O)c2ccc(NC(=O)CSc3nc4sc(C)c(C)c4c(=O)n3Cc3ccco3)cc2)nc(C)n1,-8,.,.,1
